Measles CPE: compounds protecting cells from measles virus cytopathic effect, primary screen, measles RdRp inhibitor project, single point, MLSMR library, absorbance | 140,000 compounds, 1.5% hits | Measles virus-infected cells, CPE protection | protection (pct of control), % at 4 µM; in the data active = protection mostly above about 24%, no sharp cut-off; inactive = mostly below about 26%
Yeast life ext: compounds extending yeast replicative lifespan, primary screen, S. cerevisiae, OD615; S. cerevisiae growth with nicotinamide; deaD strain in restrictive glucose medium; inhibition of the nicotinamide effect, % at 10 µM; 130,000 compounds, 0.68% hits; AID 775, 2007;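 active = inhibition above a set limit, placed 3 SD over the median of all compounds, cut at about 26% in these data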;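 also: 0% = nicotinamide-treated wells and 100% = cells grown without nicotinamide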
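Measured by: optical density (absorbance) at 615 nm; System: modified budding yeast, DeaD strain; Medium: restrictive CSMM-D dextrose medium; Timing: 4 h preincubation then 48 h treatment at 30 °C.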
RAM network inh: inhibitors of the yeast RAM network, primary screen, dse1pr::URA3 reporter, 5-FOA selection; 190,000 compounds, 1.8% hits; inhibition, % at 50 µM; AID 868, 2007; S. cerevisiae dse1pr::URA3 reporter, 5-FOA growth OD615, 2 d; analog-sensitive cbk1-as2 kinase mutant strain;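 active = inhibition above a set limit, 3 SD over mean compound inhibition, cut at about 8.4% in these data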;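 also: 0% = DMSO-only wells with no growth and 100% = 10 µM 1-NA-PP1 full growth; inhibition rescues growth on 5-FOA so higher OD means more RAM inhibition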
BB579 growth dn: growth inhibitors of yeast BB579 in restrictive medium, primary screen, yeast lifespan-shortening project, S. cerevisiae; OD615, 48 h; inhibition, % at 10 µM; 140,000 compounds, 0.51% hits; AID 804, 2007;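 active = inhibition above a set limit, 3 SD over the mean compound inhibition, cut at about 44% in these data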
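test system = yeast BB579 (DeaD) | buffer or medium = restrictive CSMM-D medium | doses = single compound dose of 10 µM, 0.25% DMSO final | times = 4 h preincubation and 48 h exposure at 30 °C | technique = culture absorbance at 615 nm | benchmarks = amphotericin B 10 µg/mL, positive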
Starred values were filed as active, the others as inactive; / = not tested or not shown. Hits are enriched below; roughly 3.6% of the tested compounds scored in any of these assays.

SMILES	Measles CPE	Yeast life ext	RAM network inh	BB579 growth dn
CC(=O)OCC1=C(C(=O)O)N2C(=O)C(NC(=O)CCn3nc(C(F)(F)F)c(Br)c3C3CC3)C2SC1 (configuration not stated)	/	/	0	/
CC(=O)Nc1ccc(C(=O)OCc2ccc(F)cc2)cc1	/	/	2	/
N#Cc1c2nc3ccccc3nc2n2cc(NC(=O)c3ccc(F)cc3)ccc12	3	-2	9.8*	-20
CCCCOC(=O)c1ccc(NC(=O)CSC2=Nc3ccccc3C3CC=NN23)cc1 (configuration not stated)	16	-12	8.4*	-21
CCOC(=O)CCc1c(C)nc(SCC(=O)O)c(C#N)c1C	32*	0	1	-47
O=C(O/N=C\c1ccc(N2CCCCC2)c([N+](=O)[O-])c1)c1cccc(C(F)(F)F)c1	3	-5	6	6
CCC(=NCc1ccc(Cl)c(Cl)c1)c1nc(-c2ccco2)oc1O	2	-6	11*	-43
CCOC(=O)N1CCC(NC(=O)c2cc(C(=O)NCc3cccc(Cl)c3)ccc2CO)CC1	39*	-3	5	-6
CCOC(=O)C1=NNC2(c3ccc(Cl)cc3)C(=O)N(c3ccc(C)cc3)C(=O)C12 (configuration not stated)	16	-1	11*	-9
Cc1ccc(-c2cc(C)nc3ncnn23)cc1	47*	-9	1	-4
CCOc1ccc2nc(NC(=O)CSc3nc4c(c(=O)n(C)c(=O)n4C)n3C(C)C)sc2c1	2	-13	0	-21
CN(C)c1ccc(/C=C/c2cc[n+](C)cc2)cc1	49*	-5	1	2
O=C(CCc1nnc(CCc2ccccc2)o1)N1CCCC1c1nccs1 (configuration not stated)	/	/	1	/
COc1ccc(C2CC(c3ccccc3)=NN2C(=O)CSc2ncn[nH]2)cc1 (configuration not stated)	/	/	3	/
CC(C)[C@H](NC(=O)c1ccccc1)C(=O)OCC(=O)N1CCN(C(=O)c2ccco2)CC1	/	/	1	/
N#Cc1ccccc1Sc1ccccc1C(=O)OCc1nnc(-c2ccccc2)o1	4	-15	10*	-57
CC(=O)NS(=O)(=O)c1ccc(NC(=S)NC(=O)Cc2ccccc2)cc1	/	/	1	/
CCOC(=O)C(C(=O)OCC)c1cc(Br)c2noc3c2c1C(=O)c1ccccc1-3	0	46*	7	-25
Cn1cccc1/C=C1\SC(=S)N(NC(=O)c2ccccc2)C1=O	27*	-3	8	5
COc1cc(/C=C2\SC(=O)N(CCN)C2=O)ccc1OS(=O)(=O)c1cc(C)ccc1C	/	/	8.5*	/
COc1ccc(-c2cc(CNS(=O)(=O)c3ccc(F)cc3)on2)cc1	/	/	0	/
Cc1ccnc(NC(=O)c2cc3ccccc3oc2=O)c1	/	/	3	/
CCOC(=S)SCC(=O)N1CCc2ccccc2C1C1C(=O)CC(C)(C)CC1=O (configuration not stated)	6	37*	2	-28
COc1cc(C(C)=O)ccc1Oc1ncnc2c1cnn2-c1ccc(F)cc1	8	-2	3	-9
O=C(Cc1csc(Nc2nc(=S)[nH]c3ccccc23)n1)N1CCN(c2cccc(C(F)(F)F)c2)CC1	/	/	5	/
SMILES	Measles CPE	Yeast life ext	RAM network inh	BB579 growth dn
CCCCC(CC)Cn1c2nc3ccccc3nc2c2c(=N)oc(C)nc21 (configuration not stated)	4	94*	2	-50
CC1=CC(=C(C#N)c2nc3ccccc3s2)C=C(C)N1c1ccc(F)cc1	2	6	3	-9
O=C(Nc1ccccc1SCC1CSc2nc3ccccc3c(=O)n21)c1ccccc1 (configuration not stated)	4	-8	1	-71
Nc1ccc2nc(SCc3ccc([N+](=O)[O-])cc3)sc2c1	6	-21	3	-35
CCC(C)(C)NC(=O)C(c1ccc(C)cc1)N(CCN1CCOCC1)C(=O)CNC(=O)c1cccs1 (configuration not stated)	/	/	0	/
CC(=O)C1=C(O)C(=O)N(Cc2ccco2)C1c1ccccc1 (configuration not stated)	34*	-3	2	-30
CCc1ccccc1NC(=S)N(Cc1ccco1)C(C)c1cccs1 (configuration not stated)	/	/	1	/
Cc1cc(SCC(=O)c2cc3ccccc3o2)nc2ccccc12	8	-8	11*	-33
O=C(Nc1nc(-c2cccs2)cs1)c1ccc(Cl)cc1	49*	-7	5	-59
CCN(CC)S(=O)(=O)c1ccc(C)c(NC(=O)CSc2nc3ccc(C)cc3[nH]2)c1	10	4	1	-4
Cc1cc(C(=O)NP(=O)(N2CCOCC2)N2CCOCC2)c(C)n1-c1ccc(Br)cc1	46*	-5	-1	-18
CC(C)N1C/C(=C/c2cccnc2)C(=O)/C(=C/c2cccnc2)C1	6	41*	2	-56
COc1ccc(-n2ncc3c(N4CCN(Cc5ccccc5)CC4)ncnc32)cc1	/	/	2	/
COC(=O)C1(C)Nc2ccccc2C(=O)N1c1ccccc1C (configuration not stated)	41*	-2	0	-16
Cc1ccc(NN2C(=O)C=C(c3ccc(Cl)cc3)C2=O)cc1	4	-6	1	47*
Cn1cccc1C(=O)C(=O)Nc1cc(Cl)cc(Cl)c1	15	-11	3	-73
COc1ccc(C(CNC(=O)c2ccccc2SC)N(C)C)cc1 (configuration not stated)	/	/	1	/
CC1=C(C(=O)Nc2ccccc2C(F)(F)F)C(c2sccc2C)NC(=S)N1 (configuration not stated)	/	/	0	/
COc1cc(OC)cc(-c2nc(-c3cccs3)no2)c1	/	/	9.8*	/
Cc1ccc(NC(=O)C(OC(=O)c2ccc(O)cc2)c2ccccc2)cc1Cl (configuration not stated)	7	-2	8.5*	-40
CCCCOc1ccc(C(=O)C(CN2CCOCC2)c2ccccc2)cc1 (configuration not stated)	41*	/	0	-2
CC1CCCC(n2c(=S)[nH]c3ccccc3c2=O)C1C (configuration not stated)	32*	16	2	-33
CCn1cc(CNC(=O)c2cc(COc3ccc(F)cc3F)on2)cn1	/	/	-1	/
O=C(c1ccco1)N(Cc1ccc([N+](=O)[O-])cc1)c1ccc(Cl)cc1	19	-6	4	-3
CCCOC(=O)c1cc(NC(=O)/C=C/c2ccccc2)ccc1O	/	/	2	/
SMILES	Measles CPE	Yeast life ext	RAM network inh	BB579 growth dn
CCc1cccc(NC(=O)Cn2cccc2)c1	50*	-6	1	-10
Cc1ccc(CNC(=O)C2CC(c3cccc([N+](=O)[O-])c3)=NO2)o1 (configuration not stated)	4	-28	2	-50
CCN(CC)S(=O)(=O)c1ccc(Cl)c(NC(=O)COC(=O)/C=C/c2ccc(O)c(OC)c2)c1	3	0	6	-34
CCOC(=O)c1c(N)sc2c(OC)c(Br)ccc12	37	-23	2	95*
COC(=O)C(Cc1ccc(OC(=O)c2ccccc2Cl)cc1)N1Cc2ccccc2C1=O (configuration not stated)	25	-11	7	-54
Cc1noc(C)c1COc1ccc(C(=O)OCC(=O)NCCN2C(=O)CSC2=O)cc1	/	/	0	/
CC1Cc2ccccc2N1C(=O)CSc1nnnn1Cc1ccccc1 (configuration not stated)	4	3	8.7*	-23
Cc1ccc(C(=O)Nc2nc3ccccc3s2)s1	5	-22	1	-21
CC1=C(C#N)C(c2ccccc2)C2=C(N1)c1ccccc1C2=O (configuration not stated)	7	-5	2	-25
O=C(/C=C/N1CCOCC1)c1ccc(-c2ccccc2)cc1	2	-32	2	99*
COc1ccccc1-n1c(=O)oc2ccc(Cl)cc2c1=O	14	-15	3	53*
CCOc1cc(/C=N/NC(N)=O)cc(Br)c1OCC(=O)Nc1cccc2ccccc12	45*	-6	3	-84

High-throughput results: PubChem, several laboratories
